ChEMBL document CHEMBL4422635, “Structure-Based Discovery of a Subtype-Selective Inhibitor Targeting a Transient Receptor Potential Vanilloid Channel” (J Med Chem, 2019)
Changes are numbered by the printed parent chain. The source made the active and inactive calls. The rule behind the calls is not given here.

Legend:
Type in all cases: cell-based
[1] = target: Transient receptor potential cation channel subfamily V member 1 (Mus musculus) (UniProt Q704Y3); experiment: Antagonist activity at mouse TRPV1 expressed in HEK293T cells assessed as inhibition of 2-APB evoked currents at 3 to 10 uM -60 mV holding potential by whole-cell patch clamp assay
Transient receptor potential cation channel subfamily V member 1 (Mus musculus), sequence (Q704Y3 whole entry): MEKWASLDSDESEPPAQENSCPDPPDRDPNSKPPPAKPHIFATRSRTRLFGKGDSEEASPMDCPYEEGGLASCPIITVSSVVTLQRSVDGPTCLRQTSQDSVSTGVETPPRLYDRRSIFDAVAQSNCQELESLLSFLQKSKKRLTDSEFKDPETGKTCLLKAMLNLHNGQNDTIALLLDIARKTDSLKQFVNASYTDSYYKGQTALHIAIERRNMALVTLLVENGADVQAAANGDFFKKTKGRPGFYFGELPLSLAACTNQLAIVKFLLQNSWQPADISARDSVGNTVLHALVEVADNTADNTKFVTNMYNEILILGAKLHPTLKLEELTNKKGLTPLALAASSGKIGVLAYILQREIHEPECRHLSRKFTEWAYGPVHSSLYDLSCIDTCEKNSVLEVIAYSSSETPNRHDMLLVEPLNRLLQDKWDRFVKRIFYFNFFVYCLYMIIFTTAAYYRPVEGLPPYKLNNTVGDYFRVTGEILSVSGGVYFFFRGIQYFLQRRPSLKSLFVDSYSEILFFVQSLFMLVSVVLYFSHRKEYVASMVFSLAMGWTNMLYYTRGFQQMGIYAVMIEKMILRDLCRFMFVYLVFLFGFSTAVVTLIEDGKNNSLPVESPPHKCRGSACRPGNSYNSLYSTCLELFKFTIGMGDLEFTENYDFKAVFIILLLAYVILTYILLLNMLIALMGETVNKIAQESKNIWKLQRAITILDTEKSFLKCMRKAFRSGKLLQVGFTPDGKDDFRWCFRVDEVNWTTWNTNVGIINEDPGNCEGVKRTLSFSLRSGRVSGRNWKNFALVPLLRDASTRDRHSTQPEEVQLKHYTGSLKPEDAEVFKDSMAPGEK
Method in brief: (§1)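 Whole-cell voltage clamp of transiently transfected HEK293T cells co-expressing GFP, recorded 36-96 h post-transfection. Hold -60 mV; pipettes 3-7 MΩ. Bath 165 mM NaCl, 10 mM HEPES pH 7.3; pipette 140 mM KCl, 10 mM HEPES pH 7.3. Room temperature (~25 °C). IC50 from Hill fits of I/I0, the current ratio after vs before inhibitor; mean ± SEM.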

[2] = target: Transient receptor potential cation channel subfamily V member 4 (Mus musculus) (UniProt Q9EPK8); experiment: Antagonist activity at mouse TRPV4 expressed in HEK293T cells assessed as inhibition of GSK-1016790A evoked currents at 3 to 10 uM -60 mV holding potential by whole-cell patch clamp assay; method in brief: as §1
Transient receptor potential cation channel subfamily V member 4 (Mus musculus), sequence (Q9EPK8 whole entry): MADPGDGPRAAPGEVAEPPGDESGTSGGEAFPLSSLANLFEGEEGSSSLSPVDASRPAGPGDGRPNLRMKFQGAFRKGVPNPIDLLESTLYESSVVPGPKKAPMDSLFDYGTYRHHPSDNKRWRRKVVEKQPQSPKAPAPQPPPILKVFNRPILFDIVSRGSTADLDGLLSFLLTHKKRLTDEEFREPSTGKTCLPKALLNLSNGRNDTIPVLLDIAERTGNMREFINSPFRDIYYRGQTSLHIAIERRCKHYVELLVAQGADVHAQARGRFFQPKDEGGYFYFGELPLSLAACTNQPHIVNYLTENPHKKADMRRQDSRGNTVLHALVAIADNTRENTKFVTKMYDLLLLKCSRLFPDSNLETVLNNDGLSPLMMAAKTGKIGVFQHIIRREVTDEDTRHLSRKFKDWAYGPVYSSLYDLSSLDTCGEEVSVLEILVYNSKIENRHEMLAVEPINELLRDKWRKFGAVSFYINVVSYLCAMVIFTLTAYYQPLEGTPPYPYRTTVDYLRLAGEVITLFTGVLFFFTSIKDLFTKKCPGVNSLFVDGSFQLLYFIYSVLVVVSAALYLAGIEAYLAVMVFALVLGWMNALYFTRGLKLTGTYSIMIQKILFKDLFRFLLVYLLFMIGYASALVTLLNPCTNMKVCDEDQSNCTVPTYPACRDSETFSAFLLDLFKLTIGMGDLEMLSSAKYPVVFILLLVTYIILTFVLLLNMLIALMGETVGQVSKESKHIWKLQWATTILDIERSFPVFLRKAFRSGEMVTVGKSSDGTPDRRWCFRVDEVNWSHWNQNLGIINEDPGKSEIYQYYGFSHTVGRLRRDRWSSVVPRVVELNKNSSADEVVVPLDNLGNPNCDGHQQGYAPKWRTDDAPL

[3] = system: T1, Transient receptor potential cation channel subfamily V member 2 (Mus musculus), Q9WTR1 [L505T]; experiment: Antagonist activity at mouse TRPV2 L505T mutant expressed in HEK293T cells assessed as inhibition of 2-APB evoked currents at -60 mV holding potential by whole-cell patch clamp assay; method in brief: as §1
T1 sequence (whole entry): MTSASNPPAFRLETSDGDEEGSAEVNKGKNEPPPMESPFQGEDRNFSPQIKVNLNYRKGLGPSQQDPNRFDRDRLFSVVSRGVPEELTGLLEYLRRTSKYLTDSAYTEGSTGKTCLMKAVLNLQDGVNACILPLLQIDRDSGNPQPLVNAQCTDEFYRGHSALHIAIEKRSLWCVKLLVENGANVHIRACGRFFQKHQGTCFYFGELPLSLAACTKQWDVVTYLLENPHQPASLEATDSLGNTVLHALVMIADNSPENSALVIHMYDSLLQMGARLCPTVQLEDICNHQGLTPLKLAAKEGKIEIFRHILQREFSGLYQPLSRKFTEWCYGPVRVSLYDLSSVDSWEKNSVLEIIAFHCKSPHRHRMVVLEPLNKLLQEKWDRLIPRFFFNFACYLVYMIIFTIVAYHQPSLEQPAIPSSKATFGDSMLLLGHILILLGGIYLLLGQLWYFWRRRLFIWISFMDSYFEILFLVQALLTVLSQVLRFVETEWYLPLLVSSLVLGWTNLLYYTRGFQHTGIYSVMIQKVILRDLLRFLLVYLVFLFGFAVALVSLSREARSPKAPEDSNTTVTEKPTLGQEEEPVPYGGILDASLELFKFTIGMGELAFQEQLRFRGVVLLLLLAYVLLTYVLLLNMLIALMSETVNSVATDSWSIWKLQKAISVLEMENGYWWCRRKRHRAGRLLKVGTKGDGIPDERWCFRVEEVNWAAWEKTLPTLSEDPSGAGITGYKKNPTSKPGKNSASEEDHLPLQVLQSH

[4] = system: T2, Transient receptor potential cation channel subfamily V member 2 (Mus musculus), Q9WTR1 [F467S]; experiment: Antagonist activity at mouse TRPV2 F467S mutant expressed in HEK293T cells assessed as inhibition of 2-APB evoked currents at -60 mV holding potential by whole-cell patch clamp assay; method in brief: as §1
T2 sequence (whole entry): T1 sequence (whole entry) with F467S, T505L

[5] = system: Transient receptor potential cation channel subfamily V member 1 (Mus musculus), Q704Y3 [S513F,T551L]; experiment: Antagonist activity at mouse TRPV1 S513F/T551L double mutant expressed in HEK293T cells assessed as inhibition of 2-APB evoked currents at 0.3 to 10 uM at -60 mV holding potential by whole-cell patch clamp assay; method in brief: as §1
Transient receptor potential cation channel subfamily V member 1 (Mus musculus), Q704Y3 [S513F,T551L], sequence (Q704Y3 whole entry S513F/T551L): as the sequence (Q704Y3 whole entry) above, with S513F, T551L counted along it

[6] = system: T3, Transient receptor potential cation channel subfamily V member 2 (Mus musculus), Q9WTR1 [F467A]; experiment: Antagonist activity at mouse TRPV2 F467A mutant expressed in HEK293T cells assessed as inhibition of 2-APB evoked currents at -60 mV holding potential by whole-cell patch clamp assay; method in brief: as §1
T3 sequence (whole entry): T1 sequence (whole entry) with F467A, T505L

Question: Which inhibition [1] does the source give for `CCCN(C)c1cc(C(F)(F)F)nc(SCCC(=O)NCc2ccco2)n1` here?
Answer: Its inhibition is “inactive”.

Question: What about the inhibition [2] of the same compound?
Answer: Its inhibition is “inactive”.

Question: And the inhibition [3]?
Answer: Its inhibition is “inactive”.

Question: And the inhibition [4]?
Answer: Its inhibition is “inactive”.

Question: What about the inhibition [5] of the same compound?
Answer: Its inhibition is “Active”.

Question: And the inhibition [6]?
Answer: Its inhibition is “inactive”.
